697 NFkB inh = inhibitors of PMA/ionomycin-induced NF-kB reporter, 697 cells, primary screen, B-cell NF-kB inhibitor project, cell-based, luminescence, uHTS | inhibition, % at 4 µM | AID 435022, 2010 | 697 B-cell NF-kB luciferase reporter, 16 h | actives 0.33% (n = 330,000); in the data active means inhibition above about 35%
aSyn UTR inh = MLPCN primary screen, SNCA 5' untranslated region; alpha-synuclein 5'UTR reporter, inhibitor activity; inhibition, % (tested at 7.5 µM); actives 0.82% (n = 300,000); in the data active means inhibition above about 60%;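 further: H4 neuroglioblastoma cells stably carrying SNCA 5'UTR luciferase fusion; 0% = DMSO wells and 100% = positive control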
Jurkat NFkB inh = inhibitors of induced NF-kB luciferase reporter, primary screen, TCR NF-kB activation inhibitor project, cell-based, luminescence, uHTS; Jurkat, PMA/ionomycin-induced NF-kB luciferase reporter; inhibition, % at 4 µM; actives 0.53% (n = 330,000); in the data active means inhibition above about 50%
VIM-2 inhibitor = VIM-2 metallo-beta-lactamase inhibitors, primary screen, biochemical, epi-absorbance readout, Pseudomonas aeruginosa enzyme; purified VIM-2, nitrocefin hydrolysis, epi-absorbance fluorescence; inhibition, % at 5.6 µM; actives 0.89% (n = 290,000);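 active means inhibition above the mean of all tested compounds plus 3 SD, cutoff set per screening run, cut at about 7.5% in these data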;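 further: red hydrolysis product quenches plate fluorescence so inhibitors raise well fluorescence; 0% = enzyme with DMSO and 100% = DMSO without enzyme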
Mdm2 MdmX PPI = inhibitors of human Mdm2-MdmX association, primary screen, cell-based, luminescence, split luciferase, SaOS-2, uHTS | Protein Mdm4 (Homo sapiens) + E3 ubiquitin-protein ligase Mdm2 (Homo sapiens), … | AID 485346, 2010 | SaOS-2 split-luciferase Mdm2/MdmX complementation | inhibition, % at 8 µM | actives 3% (n = 330,000);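 active means inhibition of at least 50% at 8 µM in the primary screen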
IMP-1 inh = IMP-1 metallo-beta-lactamase inhibitors, primary screen, biochemical, epi-absorbance readout, Pseudomonas aeruginosa enzyme. actives 0.45% (n = 290,000). inhibition, % at 5.6 µM. purified IMP-1, nitrocefin hydrolysis, epi-absorbance fluorescence. AID 1556, 2009. metallo-beta-lactamase IMP-1 (Pseudomonas aeruginosa);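 active means inhibition above the mean plus 3 SD of all compounds in the same screening run, cut at about 4.5% in these data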;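 further: 0% = IMP-1 with DMSO and 100% = DMSO wells lacking enzyme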
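System: purified IMP-1; amount: IMP-1 0.2 nM before substrate addition; compound: single dose, 5.6 µM; times: 25 °C, 15 min preincubation, 25 min reaction; signal: Epi-absorbance via hydrolysed-nitrocefin quenching of white-plate fluorescence, 480/530 nm, EDTA stop; benchmarks: DMSO with and without IMP-1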
* hit, by the source's call. The list is not random: actives were taken first. Their share in the collection is about 4.7%.

`C#CCOCCOCCOCCNc1nc(N2CCN(C(=O)[C@H](Cc3ccc(O)cc3)n3cc([C@@H](N)CC(C)C)nn3)CC2)nc(N2CCN(C(=O)[C@H](Cc3ccc(O)cc3)n3cc([C@@H](N)CC(C)C)nn3)CC2)n1` gave 697 NFkB inh 19.5, aSyn UTR inh 10.5, Jurkat NFkB inh -12.4, VIM-2 inhibitor 2.0, Mdm2 MdmX PPI 13.7 and IMP-1 inh 12.9*.
Screening COc1ccc(C(=O)NC(=S)NNC(=O)c2cnccn2)cc1OC returned 697 NFkB inh 10.7, aSyn UTR inh 90.5*, Jurkat NFkB inh 7.4, VIM-2 inhibitor -2.0, Mdm2 MdmX PPI 33.9 and IMP-1 inh -5.6.
For O=C(O)c1cccnc1SC1CC(=O)N(c2ccccc2)C1=O (stereo unspecified) the results were 697 NFkB inh 10.6, aSyn UTR inh 3.0, Jurkat NFkB inh -3.4, VIM-2 inhibitor -0.6, Mdm2 MdmX PPI 5.5 and IMP-1 inh 5.2*.
Screening COc1ccc(CNC(=O)CCn2nc(C)c3c(C)n(-c4ccccc4)nc3c2=O)c(OC)c1 returned 697 NFkB inh 1.9, aSyn UTR inh 6.9, Jurkat NFkB inh 4.1, VIM-2 inhibitor -1.4, Mdm2 MdmX PPI 28.9 and IMP-1 inh -1.3.
Screening CCc1c(C)c2cc(Cl)c(O)c(CN(C)C)c2oc1=O returned 697 NFkB inh 23.0, aSyn UTR inh -8.7, Jurkat NFkB inh 7.2, VIM-2 inhibitor -4.9, Mdm2 MdmX PPI 2.0 and IMP-1 inh 7.6*.
`COc1ccccc1-n1cnnc1SCC(=O)NC1CCCC1` gave 697 NFkB inh 14.3, Jurkat NFkB inh 4.2 and Mdm2 MdmX PPI 9.7.
COc1ccc(-c2c(C#Cc3ccsc3)c3cc(Br)ccc3n2C)cc1 was read as 697 NFkB inh -1.8, Jurkat NFkB inh -27.6 and Mdm2 MdmX PPI -0.1.
For O=C(O)C/C(=C\c1ccc2c(c1)OCO2)c1nc2ccccc2s1 the results were 697 NFkB inh -28.9, aSyn UTR inh -20.5, Jurkat NFkB inh -35.9, VIM-2 inhibitor 8.0*, Mdm2 MdmX PPI 5.5 and IMP-1 inh -1.6.
`CN(c1ccccc1)S(=O)(=O)c1ccc(Cl)nc1` gave 697 NFkB inh -2.1, aSyn UTR inh 3.7, Jurkat NFkB inh -5.7, VIM-2 inhibitor -3.1, Mdm2 MdmX PPI 14.5 and IMP-1 inh -3.0.
CSc1ncccc1C(=O)OCC(=O)NC(N)=O was read as 697 NFkB inh -5.6, aSyn UTR inh -12.9, Jurkat NFkB inh -14.6, VIM-2 inhibitor 1.8, Mdm2 MdmX PPI 14.0 and IMP-1 inh -1.3.
`CCOc1ccc(Nc2cc(C)nc3nc(C)nn23)cc1` gave 697 NFkB inh -17.9, aSyn UTR inh 16.8, Jurkat NFkB inh -10.8, VIM-2 inhibitor 8.4*, Mdm2 MdmX PPI -14.3 and IMP-1 inh 1.2.
COc1ccc(C(=O)CC(=O)C(=O)Nc2cccc(C(C)=O)c2)cc1 was read as 697 NFkB inh -17.2, aSyn UTR inh -31.0, Jurkat NFkB inh -33.7, VIM-2 inhibitor -5.0, Mdm2 MdmX PPI -11.9 and IMP-1 inh -4.3.
Screening COC(=O)Cc1c(C)c2ccc(OCC(=O)N3CCC(C)CC3)c(C)c2oc1=O returned 697 NFkB inh -32.4, aSyn UTR inh -11.5, Jurkat NFkB inh 3.0, VIM-2 inhibitor -2.3, Mdm2 MdmX PPI 15.7 and IMP-1 inh -2.2.
Cc1c(C(=O)Nc2ccc(F)cc2)oc2ccc(S(=O)(=O)N3CCC4(CC3)OCCO4)cc12 was read as 697 NFkB inh -94.8, aSyn UTR inh -25.8, Jurkat NFkB inh 6.9, VIM-2 inhibitor -2.4, Mdm2 MdmX PPI 23.7 and IMP-1 inh -2.5.
Screening CCN(c1ccccc1)S(=O)(=O)c1cc(NC(=O)CN2CCN(C)CC2)ccc1Cl returned 697 NFkB inh 0.8, Jurkat NFkB inh -7.1 and Mdm2 MdmX PPI 18.8.
`C=CCn1c(CNc2ccccc2)nnc1SCC(=O)N/N=C/c1ccc(O)cc1O` gave 697 NFkB inh 9.9, aSyn UTR inh -10.7, Jurkat NFkB inh 5.8, VIM-2 inhibitor -2.9, Mdm2 MdmX PPI 29.1 and IMP-1 inh -2.9.
For CC(=O)NC(=S)Nc1ccccc1C(=O)Nc1ccccc1 the results were 697 NFkB inh -7.3, aSyn UTR inh -5.8, Jurkat NFkB inh 4.0, VIM-2 inhibitor -0.2, Mdm2 MdmX PPI -24.9 and IMP-1 inh 28.4*.
`CC1CN(S(=O)(=O)c2ccc(C(=O)NCCCn3ccnc3)cc2)CC(C)O1` (stereo unspecified) gave 697 NFkB inh 23.5, aSyn UTR inh 104.6*, Jurkat NFkB inh -16.2, VIM-2 inhibitor -3.3, Mdm2 MdmX PPI -18.7 and IMP-1 inh -0.8.
Screening CCCCC(=O)NC(=S)Nc1ccccc1C(=O)Nc1ccccc1 returned 697 NFkB inh 14.0, aSyn UTR inh -6.5, Jurkat NFkB inh -2.0, VIM-2 inhibitor 0.3, Mdm2 MdmX PPI -5.1 and IMP-1 inh 12.6*.
`COc1ccc(S(=O)(=O)N2c3cc(Cl)ccc3Oc3nc4ccccc4nc32)cc1` gave 697 NFkB inh -29.5, aSyn UTR inh 99.6*, Jurkat NFkB inh 37.2, VIM-2 inhibitor -0.6, Mdm2 MdmX PPI 46.2 and IMP-1 inh -1.9.
`CN(C)S(=O)(=O)c1cccc(C(=O)Nc2n[nH]c(C(F)(F)F)n2)c1` gave 697 NFkB inh 13.6, aSyn UTR inh -4.7, Jurkat NFkB inh -3.4, VIM-2 inhibitor -2.3, Mdm2 MdmX PPI 18.6 and IMP-1 inh -1.8.
`COc1ccc2nc(N3C(=O)CC(C(C)c4ccccc4)C3=O)sc2c1` (stereo unspecified) gave 697 NFkB inh 18.9, aSyn UTR inh 1.2, Jurkat NFkB inh 3.2, VIM-2 inhibitor 3.7, Mdm2 MdmX PPI 4.2 and IMP-1 inh 7.9*.
Screening O=C(NC1CCN(C(=O)Nc2ccc(F)cc2)CC1)c1cccc(F)c1 returned 697 NFkB inh 10.7, aSyn UTR inh -8.5, Jurkat NFkB inh 7.0, VIM-2 inhibitor -2.0, Mdm2 MdmX PPI 7.8 and IMP-1 inh -3.9.
Screening CC(=O)C1=C(O)CC(c2ccccc2)CC1=NCCc1c(C)[nH]c2ccc(C)cc12 (stereo unspecified) returned 697 NFkB inh -10.9, aSyn UTR inh 8.2, Jurkat NFkB inh -3.5, VIM-2 inhibitor -1.9, Mdm2 MdmX PPI -13.2 and IMP-1 inh 0.1.
Screening Cn1c(=O)c2c(nc(Oc3ccccc3Br)n2C)n(C)c1=O returned aSyn UTR inh 1.5, VIM-2 inhibitor 10.0* and IMP-1 inh -2.9.
For COCCNc1oc(/C=C/c2ccccc2OC)nc1S(=O)(=O)c1ccccc1 the results were 697 NFkB inh -11.7, aSyn UTR inh 4.4, Jurkat NFkB inh -12.4, VIM-2 inhibitor -2.3, Mdm2 MdmX PPI 8.7 and IMP-1 inh -2.7.
Screening COc1ccc(-c2nc(CS(=O)CC(=O)NCCCN3CCOCC3)c(C)o2)cc1OC (stereo unspecified) returned 697 NFkB inh 0.8, aSyn UTR inh -22.6, Jurkat NFkB inh -5.1, VIM-2 inhibitor -3.2, Mdm2 MdmX PPI 5.1 and IMP-1 inh -4.3.
